In ChEMBL document CHEMBL1151708, “Isoflavonoid glycosides from the roots of Baphia bancoensis” (2008) one finds MIC data, which are given here for three molecules.

Holding throughout (assay type): functional
In assay [1] the test system is Staphylococcus aureus. As to the kind of experiment: Antibacterial activity against Staphylococcus aureus ATCC 2523 after 18 hrs by liquid microdilution method. Conditions: ATCC 2523, 18 h. Summed up: (§1)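 Broth microdilution MIC. Compound dissolved in MeOH at 512 µg/mL, serially diluted 2-fold in Mueller-Hinton medium to 1–128 µg/mL. Each dilution added to wells of Mueller-Hinton medium with standard inoculum; final MeOH below 6%. Plates sealed, agitated, incubated 37 °C, 18 h. MIC is the lowest concentration giving no colour change. Run in triplicate.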

Assay [2] deals with Enterococcus faecalis. The assay can be described thus: Antibacterial activity against Enterococcus faecalis ATCC 29212 after 18 hrs by liquid microdilution method. The following applies: ATCC 29212, 18 h. Summed up: as §1
Background: Dilution methods test growth across graded concentrations, often in twofold steps.

In assay [3] the test system is Escherichia coli. The assay can be described thus: Antibacterial activity against Escherichia coli ATCC 25922 after 18 hrs by liquid microdilution method. The following applies: ATCC 25922, 18 h. Summed up: as §1
Assay [4] relates to Pseudomonas aeruginosa. The assay can be described thus: Antibacterial activity against Pseudomonas aeruginosa ATCC 27853 after 18 hrs by liquid microdilution method. Conditions: ATCC 27853, 18 h. Summed up:
as §1

Converted amounts (≈) assume the structure as drawn.

The term MIC denotes the lowest concentration found to suppress growth. The low end stands for a more susceptible organism, the high end for a less susceptible organism.

Turning to `COc1ccc(-c2coc3cc(O[C@@H]4O[C@H](CO[C@@H]5O[C@@H](C)[C@H](O)[C@@H](O)[C@H]5O)[C@@H](O)[C@H](O[C@@H]5O[C@H](CO[C@@H]6O[C@@H](C)[C@H](O)[C@@H](O)[C@H]6O)[C@@H](O)[C@H](O)[C@H]5O)[C@H]4O)c(OC)c(OC)c3c2=O)cc1`, the MIC in assay [1], in assay [2], in assay [3] and in assay [4] was greater than 135 µM each time.
On to `COc1ccc(-c2coc3cc(O[C@@H]4O[C@H](CO[C@@H]5O[C@@H](C)[C@H](O)[C@@H](O)[C@H]5O)[C@@H](O)[C@H](O)[C@H]4O)c(OC)c(OC)c3c2=O)cc1`, for which the MIC in assay [1] was 48.4 µM (≈ 30.8 µg/mL); in assay [2], 48.4 µM (≈ 30.8 µg/mL); in assay [3], greater than 196 µM; in assay [4], 196 µM (≈ 125 µg/mL).
Turning to `COc1ccc(-c2coc3cc(O)c(OC)c(OC)c3c2=O)cc1`, the MIC amounted to 97.5 µM (≈ 32 µg/mL) in assay [1], 97.5 µM (≈ 32 µg/mL) in assay [2], 390 µM (≈ 128 µg/mL) in assay [3] and 195 µM (≈ 64 µg/mL) in assay [4].
